Assay results of several laboratories.
Compare with care: the assays were run in different laboratories.
Target: Mitogen-activated protein kinase kinase kinase 20 (MAP3K20, Homo sapiens, UniProt Q9NYL2)

SMILES	test	conditions	measurement	result
O=c1[nH]c2ccccc2n1C1CCN(Cc2ccc(-c3[nH]c4cc5ncnc5cc4nc3-c3ccccc3)cc2)CC1	cell-free assay	0.5 µM	remaining signal	106%
Nc1ncc(-c2nc(N3CCOCC3)nc(N3CCOCC3)n2)c(C(F)F)n1	binding, competition with immobilised ligand	10 µM	remaining binding	80%
COc1ncccc1-c1cnn2ccc(N3CCN(C(=O)OC(C)C)CC3)nc12	binding, competition with immobilised ligand	1 µM	remaining binding	78%
Cc1ccc(C(=O)Nc2ccc(CN3CCN(C)CC3)c(C(F)(F)F)c2)cc1C#Cc1cnc2cccnn12	thermal stability, DSF	10 µM	ΔTm	15 °C
Cn1cc(-c2cc(F)cc(N3CCn4c(cc5c4CCCC5)C3=O)c2CO)cc(Nc2ccc(N3CCN(C4COC4)CC3)cn2)c1=O	enzyme activity, inhibitor	0.1 µM	inhibition	-3%
Cc1nn(C)cc1-c1nc2c(N3CCN(Cc4ccc(Cl)cc4)CC3)c(Cl)cnc2[nH]1	binding, competition with immobilised ligand	1 µM	remaining binding	71%
Cn1cncc1[C@](O)(COc1ccc(C#N)cc1-c1ccc(OC(F)(F)F)cc1)c1ccc(C#N)cc1	cell-free assay, competition with immobilised ligand	1 µM	remaining binding	100%
COc1cc(Nc2ncc(F)c(Nc3ccc4c(n3)NC(=O)C(C)(C)O4)n2)cc(OC)c1OC	binding	10 µM	inhibition	44%
CC(C)(C)c1cc(C=C(C#N)C#N)cc(Br)c1O	enzyme activity, inhibitor	0.5 µM	remaining activity	91.2%
Cn1cc(-c2cccc(N3CCc4c(sc5c4CC(C)(C)C5)C3=O)c2CO)cc(Nc2ccncn2)c1=O	enzyme activity, inhibitor	1 µM	inhibition	-1%
